From publication PMC4284021 (The Journal of Pharmacy and Pharmacology, 2014)
Several values for one entry are separate records, joined by “and”; a condition that tells them apart may be missing. Equal entries are not always repeated. Entries after “also recorded” stand apart in the source; their conditions may differ. Marks after values point to notes of the source that are not given here.

Tests used:
[1] = target: T1, cholesteryl ester transfer protein (CETP) activity (Homo sapiens, UniProt P11597); assay: Serum CETP activity by fluorometric assay in healthy subjects; format: in vivo; conditions: for CETP activity: Mean % change from baseline (90% CI) / CETP activity: Mean % change vs placebo (90 % CI): trough (predose) day 14
T1 sequence (P11597 18-493): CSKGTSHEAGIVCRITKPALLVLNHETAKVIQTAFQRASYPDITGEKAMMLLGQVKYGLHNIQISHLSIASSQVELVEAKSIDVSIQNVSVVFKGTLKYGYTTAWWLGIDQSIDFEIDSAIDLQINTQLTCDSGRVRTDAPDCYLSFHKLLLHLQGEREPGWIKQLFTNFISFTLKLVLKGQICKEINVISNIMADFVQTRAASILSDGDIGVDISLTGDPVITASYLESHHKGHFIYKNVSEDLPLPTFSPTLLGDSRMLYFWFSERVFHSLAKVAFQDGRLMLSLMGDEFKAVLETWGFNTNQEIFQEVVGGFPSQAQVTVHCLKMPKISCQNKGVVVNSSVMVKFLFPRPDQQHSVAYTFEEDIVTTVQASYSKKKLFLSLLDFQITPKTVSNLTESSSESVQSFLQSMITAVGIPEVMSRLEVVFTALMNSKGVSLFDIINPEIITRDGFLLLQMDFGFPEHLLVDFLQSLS
How it was run: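 Serum was sampled at the pharmacokinetic time points, including pre-dose troughs, after once-daily oral dosing (10–600 mg) or placebo. CETP activity was measured by fluorometric assay and expressed as the maximum test-compound-inhibitable activity. Change from baseline was analysed with an Emax dose model (Hill coefficient 1, baseline covariate).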

healthy subjects = assay: Safety and tolerability monitoring; format: in vivo, human
How it was run: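 All enrolled subjects were monitored on placebo or once-daily 10–600 mg oral capsules for up to 15 days. Monitoring covered vital signs, serum and plasma electrolytes, plasma renin activity, aldosterone, plasma and salivary cortisol, and adverse events coded by MedDRA 11.0 preferred term.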

[2] = test system: HDL-C, LDL-C, total cholesterol, triglycerides; assay: Lipid analyses; format: in vivo, human; conditions: for HDL-C: Mean % change from baseline (90% CI) / HDL-C: Mean % change vs placebo (90 % CI) / LDL-C: Mean % change from baseline (90% CI) / LDL-C: Mean % change vs placebo (90 % CI) / Total cholesterol: Mean % change from baseline (90% CI) / Total cholesterol: Mean % change vs placebo (90 % CI) / Triglycerides: Mean % change from baseline (90% CI) / Triglycerides: Mean % change vs placebo (90 % CI): day 14
How it was run: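 Placebo-controlled once-daily oral capsules (10–600 mg) with a low-fat meal for 14–15 days. Total cholesterol and triglycerides were measured by enzymatic methods. HDL-C was measured after dextran sulfate precipitation and centrifugation of LDL/VLDL. LDL-C was measured by a direct assay. Change from baseline was taken to Day 14 and to 2 weeks after the last dose. Emax models (Hill coefficient 1, baseline covariate) were used for HDL-C/LDL-C; linear models for total cholesterol and triglycerides.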

[3] = Multiple-dose pharmacokinetics of evacetrapib in plasma; format: in vivo, human; conditions: for CL/F: geometric mean (CV %)
How it was run: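 Once-daily oral doses of 10–600 mg for 14–15 days. Sampling: six serial samples on Day 1; 11 through 336 h after the last dose; trough samples on Days 2, 3, 4, 7 and 10. Acidified K2EDTA plasma was extracted by anion-exchange SPE with an isotope-labelled internal standard. Analysis by C18 LC/MS/MS, positive ion, SRM m/z 639→314. Range 1–1000 ng/ml. Parameters by non-compartmental analysis; dose proportionality on Day 14 by power model.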

## Cc1cc(C)c2c(c1)[C@@H](N(Cc1cc(C(F)(F)F)cc(C(F)(F)F)c1)c1nnn(C)n1)CCCN2C[C@H]1CC[C@H](C(=O)O)CC1 [evacetrapib]
[1]; 10 mg/day
  CETP activity: Mean % change from baseline (90% CI): −14.60 (−22.33, −6.87) %
  CETP activity: Mean % change vs placebo (90 % CI): −16.08 (−23.23, −8.94) ^*** %
[1]; 100 mg
  trough inhibition of CETP activity: 65%
[1]; 100 mg/day
  CETP activity: Mean % change from baseline (90% CI): −64.54 (−73.08, −56.00) %
  CETP activity: Mean % change vs placebo (90 % CI): −66.02 (−78.93, −53.11) ^*** %
[1]; 300 mg
  trough inhibition of CETP activity: 84%
[1]; 300 mg/day
  CETP activity: Mean % change from baseline (90% CI): −84.26 (−91.34, −77.18) %
  CETP activity: Mean % change vs placebo (90 % CI): −85.74 (−97.43, −74.05) ^*** %
[1]; 600 mg
  trough inhibition of CETP activity: 91% and 91.2%
[1]; 600 mg, after multiple doses
  inhibition of CETP activity compared with placebo: 93%
[1]; 600 mg/day
  CETP activity: Mean % change from baseline (90% CI): −91.18 (−99.71, −82.66) %
  CETP activity: Mean % change vs placebo (90 % CI): −92.66 (−104.92, −80.41) ^*** %
[1]; each dose group
  CETP activity after 2-week (336 h) washout: returned to levels at or near baseline; also recorded: returned to baseline levels
Healthy subjects; 10–600 mg
  severity of adverse events: mild to moderate
Healthy subjects; 10–600 mg for up to 15 days
  tolerability: generally well tolerated
Healthy subjects; in vivo
  changes in routine serum chemistries (liver transaminases, complete blood counts, urinalysis): No clinically relevant changes
Healthy subjects; multiple daily doses
  effect on aldosterone: no effect
Healthy subjects; two at 300 mg, two at 600 mg
  subjects reporting rash-related AEs (discontinued the study): Four
[2]; 10 mg/day
  HDL-C: Mean % change from baseline (90% CI): 11.69 (4.39, 18.99) %
  HDL-C: Mean % change vs placebo (90 % CI): 18.02 (9.76, 26.28) ^*** %
  LDL-C: Mean % change from baseline (90% CI): −11.94 (−18.31, −5.57) %
  LDL-C: Mean % change vs placebo (90 % CI): −13.59 (−21.83, −5.35) ^** %
  Total cholesterol: Mean % change from baseline (90% CI): −4.92 (−15.93, 6.10) %
  Total cholesterol: Mean % change vs placebo (90 % CI): −4.26 (−17.58, 9.06) %
  Triglycerides: Mean % change from baseline (90% CI): −12.92 (−26.89, 1.06) %
  Triglycerides: Mean % change vs placebo (90 % CI): 5.51 (−11.39, 22.40) %
[2]; 100 mg/day
  HDL-C: Mean % change from baseline (90% CI): 59.28 (51.54, 67.02) %
  HDL-C: Mean % change vs placebo (90 % CI): 65.61 (53.34, 77.88) ^*** %
  LDL-C: Mean % change from baseline (90% CI): −24.47 (−27.68, −21.26) %
  LDL-C: Mean % change vs placebo (90 % CI): −26.13 (−32.39, −19.86) ^*** %
  Total cholesterol: Mean % change from baseline (90% CI): 6.83 (−4.18, 17.85) %
  Total cholesterol: Mean % change vs placebo (90 % CI): 7.49 (−5.83, 20.81) %
  Triglycerides: Mean % change from baseline (90% CI): −3.75 (−17.73, 10.23) %
  Triglycerides: Mean % change vs placebo (90 % CI): 14.67 (−2.22, 31.57) %
[2]; 300 mg/day
  HDL-C: Mean % change from baseline (90% CI): 75.22 (68.87, 81.58) %
  HDL-C: Mean % change vs placebo (90 % CI): 81.56 (70.90, 92.22) ^*** %
  LDL-C: Mean % change from baseline (90% CI): −26.39 (−29.92, −22.85) %
  LDL-C: Mean % change vs placebo (90 % CI): −28.04 (−34.18, −21.90) ^*** %
  Total cholesterol: Mean % change from baseline (90% CI): 15.60 (3.53, 27.67) %
  Total cholesterol: Mean % change vs placebo (90 % CI): 16.25 (2.05, 30.46) %
  Triglycerides: Mean % change from baseline (90% CI): −2.10 (−17.41, 13.21) %
  Triglycerides: Mean % change vs placebo (90 % CI): 16.32 (−1.69, 34.34) %
[2]; 600 mg, Day 14, relative to placebo
  decrease in LDL-C: 29%
[2]; 600 mg/day
  HDL-C: Mean % change from baseline (90% CI): 80.50 (73.05, 87.95) %
  HDL-C: Mean % change vs placebo (90 % CI): 87% and 86.83 (75.96, 97.71) ^*** %
  LDL-C: Mean % change from baseline (90% CI): −26.91 (−30.71, −23.11) %
  LDL-C: Mean % change vs placebo (90 % CI): −28.56 (−34.76, −22.37) ^*** %
  Total cholesterol: Mean % change from baseline (90% CI): 15.48 (7.85, 23.11) %
  Total cholesterol: Mean % change vs placebo (90 % CI): 16.13 (5.44, 26.82) ^* %
  Triglycerides: Mean % change from baseline (90% CI): −22.08 (−31.76, −12.40) %
  Triglycerides: Mean % change vs placebo (90 % CI): −3.66 (−17.22, 9.91) %
[2]; 10–600 mg, Day 14
  changes in triglycerides: no statistically significant changes
[2]; 600-mg dose group
  HDL-C change (SD) from baseline to 2 weeks after the last dose: 7.3%
  LDL-C change (SD) from baseline to 2 weeks after the last dose: −2.6%
[2]; all dose groups
  HDL-C and LDL-C after 2-week washout: returned to levels at or near baseline
[3]; 10 mg once daily, steady state
  CL/F: 17.5 (21) l/h
[3]; 100 mg once daily, steady state
  CL/F: 21.7 (30) l/h
[3]; 300 mg once daily, steady state
  CL/F: 39.6 (44) l/h
[3]; 600 mg once daily, steady state, n = 24
  CL/F: 43.6 ^e (34) l/h
[3]; 600 mg/day for 14 days, crossover cohort, 3-week washout
  levels of evacetrapib 3 weeks after last dose: undetectable levels; also recorded: complete washout
[3]; 10–600 mg
  dose proportionality of plasma exposure: less than dose-proportional
  mean apparent oral clearance at steady state, range across doses: 17.5 to 43.6 L/h
[3]; after 14 daily doses
  AUCt,ss for 600 mg relative to 100 mg: approximately threefold
[3]; based on trough concentrations, between Days 1 and 14
  accumulation ratio during multiple dosing: 2–2.5
[3]; each dose group
  levels of evacetrapib after 2-week (336 h) washout: returned to levels at or near baseline; also recorded: decreased to near the lower limit of detection
[3]; human, plasma, oral
  half-life: 24 to 44 h
[3]; human, plasma, oral, 10 mg, tmax, 10 mg once daily, steady state, median (range)
  Tmax: 4.02 h
[3]; once-daily dosing
  time to steady state: approximately 10 days
